Data from ChEMBL document CHEMBL1134791, “2- and 3-substituted 1,4-naphthoquinone derivatives as subversive substrates of trypanothione reductase and lipoamide dehydrogenase from Trypanosoma cruzi: synthesis and correlation between redox cycling activities and in vitro cytotoxicity” (J Med Chem, 2001).

How the values were obtained:
Trypanosoma brucei [1] = assay: In vitro antiparasitic activity against Trypanosoma brucei was tested by sigmoidal regression analysis; type: functional; conditions: read-out: ED50 (the source's name)
Summary of the method: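 T. b. brucei S427 bloodstream trypomastigotes at 2 × 10⁵/mL in HMI-18 medium, in triplicate, with a 3-fold dilution series starting at 30 µM. Incubated 3 days at 37 °C in 5% CO₂. Pentamidine served as positive control. Viability read by tetrazolium colorimetric assay on day 3. ED50 by sigmoidal regression.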

[2] = Compound dose toxic against macrophages of Trypanosoma cruzi; type: ADME
Summary of the method: (§1)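 Starch-induced peritoneal macrophages from female CD1 mice, 4 × 10⁵/mL in RPMI-1640, infected 5:1 with T. cruzi Y-strain trypomastigotes from MDCK overlay. Drug in 3-fold dilution series, quadruplicate, 3 days. Slides methanol-fixed and Giemsa-stained.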

Trypanothione reductase = Trypanothione reductase (Trypanosoma cruzi, UniProt P28593); assay: Inhibitory activity against Trypanosoma cruzi trypanothione disulfide reductase, assay in presence of 57 uM T(S)2.
Summary of the method: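 Assay contained 250 µM NADPH, 57 µM T(S)₂, inhibitor at 0.3–50 µM and 1% DMSO final. Started with enzyme; NADPH loss followed at 340 nm. IC50 in duplicate.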

Trypanosoma cruzi = assay: In vitro antiparasitic activity against Trypanosoma cruzi was tested by sigmoidal regression analysis; type: functional; conditions: read-out: ED50 (the source's name)
Summary of the method: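 Mouse peritoneal macrophages (female CD1, starch-elicited, harvested 24 h) infected with L. donovani amastigotes (strain MHOM/ET/67/L82, hamster spleen) or T. cruzi Y-strain trypomastigotes (5:1, from MDCK overlay). Infected cells exposed to a 3-fold dilution series in quadruplicate for 5 days (L. donovani) or 3 days (T. cruzi). Giemsa-stained slides scored for % macrophages cleared of amastigotes versus untreated cultures. ED50 by sigmoidal regression.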

[3] = Compound dose toxic against mouse peritoneal macrophages infected with Leishmania donovani; type: ADME
Summary of the method: (§2)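 Starch-induced peritoneal macrophages from female CD1 mice, 4 × 10⁵/mL in RPMI-1640, infected with L. donovani (MHOM/ET/67/L82) amastigotes from hamster spleen. Drug in 3-fold dilution series, quadruplicate, 5 days. Giemsa-stained slides.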

[4] = Compound dose toxic against mouse peritoneal macrophages infected with Leishmania donovani (100% inhibition); type: ADME; summary of the method: as §2
[5] = Compound dose toxic against macrophages of Trypanosoma cruzi (100% inhibition); type: ADME; summary of the method: as §1
Trypanosoma brucei [6] = assay: In vitro antiparasitic activity against Trypanosoma brucei was tested by sigmoidal regression analysis; conditions: read-out: ED50 (the source's name)
[7] = Compound dose toxic against mouse peritoneal macrophages infected with Leishmania donovani (100 % inhibition); type: ADME; summary of the method: as §2
[8] = Compound dose toxic against macrophages of Trypanosoma cruzi (100 % inhibition); type: ADME; summary of the method: as §1

Trypanothione reductase, sequence (P28593 whole entry): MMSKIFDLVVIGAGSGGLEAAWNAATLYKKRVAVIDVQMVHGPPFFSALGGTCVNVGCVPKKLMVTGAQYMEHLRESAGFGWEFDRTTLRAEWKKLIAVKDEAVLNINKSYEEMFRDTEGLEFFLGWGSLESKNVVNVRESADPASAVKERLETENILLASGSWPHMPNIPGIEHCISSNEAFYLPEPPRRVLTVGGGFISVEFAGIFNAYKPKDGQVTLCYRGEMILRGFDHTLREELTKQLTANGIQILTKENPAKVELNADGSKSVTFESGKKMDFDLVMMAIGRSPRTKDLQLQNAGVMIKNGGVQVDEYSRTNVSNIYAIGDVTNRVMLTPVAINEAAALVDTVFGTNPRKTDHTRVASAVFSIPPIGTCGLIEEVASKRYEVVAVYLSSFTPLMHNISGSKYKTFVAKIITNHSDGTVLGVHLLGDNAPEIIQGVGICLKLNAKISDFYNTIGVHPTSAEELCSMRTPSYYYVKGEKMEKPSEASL

## CC1=C(NCCCNCCC/N=C2/C(=O)c3ccccc3C(O)=C2C)C(=O)c2ccccc2C1=O
Trypanosoma brucei [1]
  EC50: > 12.5 µM
[2]
  Toxic dose: 10 µM
Trypanothione reductase
  IC50: 9 µM

## CC1=C(CCCC(=O)NCCCNCCCNC(=O)CCCC2=C(C)C(=O)c3ccccc3C2=O)C(=O)c2ccccc2C1=O
Trypanosoma brucei [1]
  EC50: 27 µM
Trypanosoma cruzi
  EC50: > 49 µM
Trypanothione reductase
  IC50: 11 µM

## CC1=C(NCCCNCCCCNCCCNC2=C(C)C(=O)c3ccccc3C2=O)C(=O)c2ccccc2C1=O
[3]
  Toxic dose: 30 µM
Trypanosoma brucei [1]
  EC50: > 1 µM
[2]
  Toxic dose: 1 µM
Trypanothione reductase
  IC50: 6.5 µM

## CC1=C(NCCCNCCCN)C(=O)c2c(O)cccc2C1=O
Trypanosoma brucei [1]
  EC50: > 12.5 µM
[2]
  Toxic dose: 1 µM
Trypanothione reductase
  IC50: 57 µM

## CC1=C(NCCCCN)C(=O)c2ccccc2C1=O
Trypanosoma brucei [1]
  EC50: > 12.5 µM
[2]
  Toxic dose: 3 µM
Trypanothione reductase
  IC50: > 57 µM

## CC1=C(NCCCNCCCCNCCCN)C(=O)c2c(O)cccc2C1=O
Trypanosoma brucei [1]
  EC50: > 30 µM
[2]
  Toxic dose: 1 µM
Trypanothione reductase
  IC50: 28 µM

## CC1=C(NCCCN2CCN(CCCNC3=C(C)C(=O)c4ccccc4C3=O)CC2)C(=O)c2ccccc2C1=O
Trypanosoma brucei [1]
  EC50: > 12.5 µM
[2]
  Toxic dose: 30 µM
Trypanothione reductase
  IC50: 10 µM

## CN1CCN(CCCNC(=O)CCCCCC2=C(CCCCCC(=O)NCCCN3CCN(C)CC3)C(=O)c3c(O)cccc3C2=O)CC1
[3]
  Toxic dose: 10 µM
Trypanosoma brucei [1]
  EC50: 10.1 µM
[2]
  Toxic dose: 30 µM
Trypanothione reductase
  IC50: 0.8 µM

## CC1=C(CCC(=O)NCCCN2CCN(C)CC2)C(=O)c2ccccc2C1=O
Trypanosoma brucei [1]
  EC50: > 10 µM
[2]
  Toxic dose: 30 µM
Trypanothione reductase
  IC50: 38 µM

## CN1CCN(CCCNC(=O)CCCC2=C(CCCC(=O)NCCCN3CCN(C)CC3)C(=O)c3c(O)cccc3C2=O)CC1
Trypanosoma brucei [1]
  EC50: 259 µM
Trypanosoma cruzi
  EC50: 59 µM
Trypanothione reductase
  IC50: 11 µM

## CC1=C(NCCCNCCCCNCCCN)C(=O)c2ccccc2C1=O
[3]
  Toxic dose: 30 µM
Trypanosoma brucei [1]
  EC50: 30 µM
[2]
  Toxic dose: 1 µM
Trypanothione reductase
  IC50: 28 µM

## CN1CCN(C(=O)CCCCCC2=C(CCCCCC(=O)N3CCN(C)CC3)C(=O)c3c(O)cccc3C2=O)CC1
[3]
  Toxic dose: 3 µM
Trypanosoma brucei [1]
  EC50: 13.1 µM
[2]
  Toxic dose: 3 µM
Trypanothione reductase
  IC50: 2.9 µM

## CC1=C(O)c2cccc(O)c2C(=O)/C1=N\CCCN1CCN(C)CC1
[4]
  Toxic dose: 30 µM
[5]
  Toxic dose: 10 µM
Trypanosoma brucei [1]
  EC50: > 12.5 µM
Trypanothione reductase
  IC50: > 57 µM

## CC1=C(CCC(=O)NCCCN2CCN(CCCNC(=O)CCC3=C(C)C(=O)c4cccc(O)c4C3=O)CC2)C(=O)c2c(O)cccc2C1=O
Trypanosoma cruzi
  EC50: 44 µM
Trypanothione reductase
  IC50: 2.6 µM
Trypanosoma brucei [6]
  EC50: 30.3 µM

## CC1=C(NCCCN2CCN(CCCN)CC2)C(=O)c2c(O)cccc2C1=O
[3]
  Toxic dose: 30 µM
Trypanosoma brucei [1]
  EC50: > 3 µM
[2]
  Toxic dose: 3 µM
Trypanothione reductase
  IC50: 39 µM

## CN1CCN(C(=O)CCCCC2=C(CCCCC(=O)N3CCN(C)CC3)C(=O)c3c(O)cccc3C2=O)CC1
[3]
  Toxic dose: 3 µM
Trypanosoma brucei [1]
  EC50: > 56 µM
[2]
  Toxic dose: 10 µM
Trypanothione reductase
  IC50: 5.9 µM

## CC1=C(CCC(=O)NCCCN2CCN(C)CC2)C(=O)c2c(O)cccc2C1=O
Trypanosoma brucei [1]
  EC50: > 10 µM
[2]
  Toxic dose: 10 µM
Trypanothione reductase
  IC50: 16 µM

## CC1=CC(=O)c2ccccc2C1=O [MENADIONE]
[3]
  Toxic dose: 30 µM
[2]
  Toxic dose: 10 µM

## CC1=CC(=O)c2c(O)cccc2C1=O [PLUMBAGIN]
[7]
  Toxic dose: 3 µM
[8]
  Toxic dose: 10 µM
Trypanosoma brucei [1]
  EC50: 1.5 µM
